Active and inactive are the calls of the source. No cut-off for these calls is given here.

Assay [1] deals with T1, Adenosine receptor A3 (Homo sapiens, UniProt P0DMS8).
T1 sequence (P0DMS8 whole entry): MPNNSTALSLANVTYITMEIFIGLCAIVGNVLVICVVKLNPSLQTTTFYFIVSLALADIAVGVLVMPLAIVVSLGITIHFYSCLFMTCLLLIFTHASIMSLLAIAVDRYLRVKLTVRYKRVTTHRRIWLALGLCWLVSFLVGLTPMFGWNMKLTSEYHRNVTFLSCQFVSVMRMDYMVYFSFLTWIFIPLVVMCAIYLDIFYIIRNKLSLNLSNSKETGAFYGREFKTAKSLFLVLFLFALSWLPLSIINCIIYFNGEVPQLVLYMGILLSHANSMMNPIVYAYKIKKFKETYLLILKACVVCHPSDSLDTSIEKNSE
Briefly: Displacement of [125I]AB-MECA from human cloned adenosine A3 receptor expressed in CHO cells. The format is cell-based. The method in brief: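 CHO cells stably expressing hA3. IC50 by non-linear regression over five displacer concentrations in triplicate, converted to Ki by Cheng-Prusoff. Ki values are means of four assays.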
A general note: In a radioligand displacement assay an active substance lowers the binding of a labelled ligand.

Assay [2] addresses Adenosine receptor A2a (Homo sapiens, UniProt P29274). Briefly: Displacement of [125I]NECA from human adenosine A2A receptor expressed in CHO cells at 10uM. The format is cell-based. Particulars: in the assay text read “[3H]NECA” for “[125I]NECA”. The method in brief: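 hA2A stably expressed in CHO cells. Radioligand [3H]NECA (Kd 30 nM). Percentage inhibition of specific binding measured at 10 µM.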

Assay [3] is filed under the species Bos taurus. Nature of the assay: Displacement of [3H]CGS21680 from adenosine A2A receptor in bovine brain membrane at 10 uM. In kind it is cell membranes. The method in brief: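 Bovine striatal membranes, [3H]CGS 21680 (Kd 14 nM). Five displacer concentrations in triplicate, non-linear regression IC50, Cheng-Prusoff Ki, four assays. Single-point data are % inhibition at 10 µM.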

Assay [4] addresses T1, Adenosine receptor A3. Briefly: Antagonist activity at human […] expressed in CHO cells assessed as inhibition of NECA-induced cAMP accumulation. The format is functional, cell-based. The method in brief:
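hA3-transfected CHO cells (~60,000/well, 48 h) preincubated 15 min at 37 °C with Ro 20-1724 (20 µM) and adenosine deaminase (1 U/mL). Compound (1 nM–10 µM, 15 min) added, then 100 nM NECA against 1 µM forskolin-stimulated cAMP. Stopped with 0.4 N HCl. cAMP measured by [3H]cAMP competitive binding-protein assay. Sigmoid non-linear regression; three separate experiments.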

Assay [5] addresses T2, Adenosine receptor A3 (Rattus norvegicus) (UniProt P28647).
T2 sequence (whole entry): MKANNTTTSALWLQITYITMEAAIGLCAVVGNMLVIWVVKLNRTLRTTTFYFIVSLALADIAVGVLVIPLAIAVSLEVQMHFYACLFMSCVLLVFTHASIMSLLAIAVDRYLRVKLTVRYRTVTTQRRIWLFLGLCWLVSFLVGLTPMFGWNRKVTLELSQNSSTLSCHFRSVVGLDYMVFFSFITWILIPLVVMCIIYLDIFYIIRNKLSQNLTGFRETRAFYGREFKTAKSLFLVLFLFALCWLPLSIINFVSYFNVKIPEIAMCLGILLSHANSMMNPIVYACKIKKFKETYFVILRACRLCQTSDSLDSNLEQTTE
Nature of the assay: Displacement of [3H](R)-PIA from adenosine A3 receptor in Wistar rat testis membrane at 1 uM. The format is cell membranes. The method in brief: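 Wistar rat testis membranes (0.1–0.2 mg protein) with 4 nM [3H](R)-PIA in 50 mM Tris/HCl pH 7.4, 1 mM EDTA, 10 mM MgCl2, plus 150 nM DPCPX to block A1 sites. Nonspecific binding defined with 15 µM (R)-PIA. Filtration, then scintillation counting. Percent inhibition at 1 µM.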

Assay [6] has as its target T3, Adenosine receptor A1 (Rattus norvegicus, UniProt P25099).
T3 sequence (P25099 whole entry): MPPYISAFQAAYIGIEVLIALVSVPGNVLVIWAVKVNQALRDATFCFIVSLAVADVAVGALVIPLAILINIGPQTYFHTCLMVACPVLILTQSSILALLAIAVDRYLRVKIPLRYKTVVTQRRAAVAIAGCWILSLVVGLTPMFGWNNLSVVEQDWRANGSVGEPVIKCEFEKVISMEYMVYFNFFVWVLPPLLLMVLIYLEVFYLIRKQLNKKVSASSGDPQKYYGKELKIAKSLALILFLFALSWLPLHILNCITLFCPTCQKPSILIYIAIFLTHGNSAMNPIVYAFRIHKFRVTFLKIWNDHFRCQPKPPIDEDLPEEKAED
Nature of the assay: Displacement of [3H]DPCPX from adenosine A1 receptor in Wistar rat cerebral cortex. In kind it is tissue-based.

The species named for assay [7] is Rattus norvegicus. Briefly: Inhibition of anoxic depolarization in Wistar rat cerebral ischemia model at 10 nM treated after 7 mins of oxygen and glucose deprivation. In kind it is functional. The method in brief: (§1)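 Rat hippocampal slices (400 µm), submerged and superfused with oxygenated aCSF at 30–32 °C. OGD made with glucose-free, N2-gassed aCSF for 7 or 30 min. Drug applied 15 min before, during and 5 min after OGD; 10 nM, with 0.5 nM–1 µM tested in 30-min runs. Anoxic depolarization recorded in CA1 as negative d.c. shift, with peak time from OGD onset. Means ± SEM; unpaired two-tailed t test.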

Assay [8] is filed under the species Rattus norvegicus. Briefly: Inhibition of fEPSP amplitude in Wistar rat cerebral ischemia model at 10 nM treated after 7 mins of oxygen and glucose deprivation. In kind it is functional. The method in brief:
(§2)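 Rat hippocampal slices, CA1 stratum radiatum fEPSP evoked by 80 µs, 0.066 Hz pulses at 30–32 °C. Drug (10 nM) given 15 min before, during and 5 min after 7-min OGD (glucose-free aCSF, 95% N2–5% CO2). Amplitude expressed as % of baseline, with recovery assessed after reperfusion in oxygenated glucose aCSF. Means ± SEM.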

The species named for assay [9] is Rattus norvegicus. Briefly: Effect on fEPSP amplitude under normoxic condition in Wistar rat cerebral ischemia model treated before 15 mins of oxygen and glucose deprivation. The format is functional. The method in brief: as §2
For assay [10], the species on record is Rattus norvegicus. Nature of the assay: Effect on fEPSP amplitude under normoxic condition in Wistar rat cerebral ischemia model treated during oxygen and glucose deprivation. The format is functional. The method in brief:
as §2

The species named for assay [11] is Rattus norvegicus. Nature of the assay: Effect on fEPSP amplitude under normoxic condition in Wistar rat cerebral ischemia model treated after 5 mins of oxygen and glucose deprivation. In kind it is functional. The method in brief: as §2
The species entered for assay [12] is Rattus norvegicus. Briefly: Effect on anoxic depolarization in Wistar rat cerebral ischemia model assessed as delay in appearance treated before 15 mins of oxygen and glucose deprivation. The format is functional. The method in brief: as §1
Assay [13] is filed under the species Rattus norvegicus. Nature of the assay: Effect on anoxic depolarization in Wistar rat cerebral ischemia model assessed as delay in appearance treated during oxygen and glucose deprivation. The format is functional. The method in brief: as §1
In assay [14] the target is T4, Adenosine receptor A1 (Bos taurus, UniProt P28190).
T4 sequence (P28190 whole entry): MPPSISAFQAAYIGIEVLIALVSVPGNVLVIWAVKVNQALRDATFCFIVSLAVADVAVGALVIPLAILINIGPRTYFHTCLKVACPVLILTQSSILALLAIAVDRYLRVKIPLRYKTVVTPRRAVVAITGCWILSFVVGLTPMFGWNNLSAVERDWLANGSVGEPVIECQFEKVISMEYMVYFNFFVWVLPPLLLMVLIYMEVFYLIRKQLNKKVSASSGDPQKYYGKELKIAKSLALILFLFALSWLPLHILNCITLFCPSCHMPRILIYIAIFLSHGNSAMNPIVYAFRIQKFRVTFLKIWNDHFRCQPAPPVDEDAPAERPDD
Nature of the assay: Displacement of [3H]DPCPX from adenosine A1 receptor in bovine brain membrane.

Assay [15] has as its target T5, Adenosine receptor A1 (Homo sapiens) (UniProt P30542).
T5 sequence (whole entry): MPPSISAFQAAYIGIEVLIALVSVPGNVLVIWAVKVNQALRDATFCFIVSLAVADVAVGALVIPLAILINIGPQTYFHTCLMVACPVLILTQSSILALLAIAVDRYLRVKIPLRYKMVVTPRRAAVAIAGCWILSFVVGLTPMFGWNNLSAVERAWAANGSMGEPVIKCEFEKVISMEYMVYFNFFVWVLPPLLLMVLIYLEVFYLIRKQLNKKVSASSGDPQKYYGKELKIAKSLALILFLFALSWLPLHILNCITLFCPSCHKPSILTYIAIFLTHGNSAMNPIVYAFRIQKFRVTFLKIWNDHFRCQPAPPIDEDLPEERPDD
Nature of the assay: Displacement of [3H]DPCPX from human cloned adenosine A1 receptor expressed in CHO cells at 10 uM.

Adenosine receptor A2a, sequence (P29274 whole entry): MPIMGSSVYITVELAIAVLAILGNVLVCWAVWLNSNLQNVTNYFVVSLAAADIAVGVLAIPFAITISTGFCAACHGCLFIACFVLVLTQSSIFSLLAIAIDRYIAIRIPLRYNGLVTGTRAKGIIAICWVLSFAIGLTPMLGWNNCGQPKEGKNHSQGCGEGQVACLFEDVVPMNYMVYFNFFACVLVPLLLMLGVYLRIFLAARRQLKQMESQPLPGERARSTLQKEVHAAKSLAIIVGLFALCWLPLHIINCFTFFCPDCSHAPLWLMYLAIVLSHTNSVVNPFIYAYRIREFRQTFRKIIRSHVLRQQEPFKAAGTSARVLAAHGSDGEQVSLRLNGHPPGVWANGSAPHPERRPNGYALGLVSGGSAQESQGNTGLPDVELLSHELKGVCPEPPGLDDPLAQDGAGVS

Take `CS(=O)(=O)N(c1nc2ccccc2n2c(=O)n(-c3ccccc3)nc12)S(C)(=O)=O`: the Ki was 5.5 nM in assay [1], 132 nM in assay [6] and 36 nM in assay [14]. The Activity in assay [2] was found to be 32%; in assay [3] it was 56%; in [5], 5%; in [12] it was 9.3 min; in assay [13] it was 9.3 min; in assay [15], 36%. Further, in assay [4], the EC50 turned out to be 12 nM. Besides, the outcome in assay [7] and in assay [8] was Active. The result in [9], in assay [10] and in assay [11] was inactive.

What is called Ki is the equilibrium dissociation constant of an inhibitor or competing ligand from its target. For orientation: EC50 means the concentration that produces a half-maximal response.

(Values after ChEMBL document CHEMBL1150363, “Synthesis, ligand-receptor modeling studies and pharmacological evaluation of novel 4-modified-2-aryl-1,2,4-triazolo[4,3-a]quinoxalin-1-one derivatives as potent and selective human A3 adenosine receptor antagonists” (Bioorg Med Chem, 2008).)
